Results collected from several papers.
Lines come from different studies, so protocols differ.
MAP2K6: Dual specificity mitogen-activated protein kinase kinase 6 (MAP2K6, Homo sapiens, UniProt P52564)

SMILES	target	read-out	mode	technique	tested at	measurement	value
Cn1cncc1[C@](O)(COc1ccc(C#N)cc1-c1ccc(OC(F)(F)F)cc1)c1ccc(C#N)cc1	MAP2K6	cell-free assay		competition with immobilised ligand	1 µM	remaining binding	76%
COc1ncccc1-c1cnn2ccc(N3CCN(C(=O)OC(C)C)CC3)nc12	MAP2K6	binding		competition with immobilised ligand	1 µM	remaining binding	56%
Cc1nn(C)cc1-c1nc2c(N3CCN(Cc4ccc(Cl)cc4)CC3)c(Cl)cnc2[nH]1	MAP2K6	binding		competition with immobilised ligand	1 µM	remaining binding	73%
Cn1cc(-c2cc(F)cc(N3CCn4c(cc5c4CCCC5)C3=O)c2CO)cc(Nc2ccc(N3CCN(C4COC4)CC3)cn2)c1=O	MAP2K6	enzyme activity	inhibitor		0.1 µM	inhibition	4%
CC(C)(C)c1cc(C=C(C#N)C#N)cc(Br)c1O	MAP2K6	enzyme activity	inhibitor		0.5 µM	remaining activity	107%
Nc1ncc(-c2nc(N3CCOCC3)nc(N3CCOCC3)n2)c(C(F)F)n1	MAP2K6	binding		competition with immobilised ligand	10 µM	remaining binding	92%
N#CC1(c2ccccn2)CCN(Cc2cc(C(=O)O)c(=O)n3ccccc23)CC1	MAP2K6	cell-free assay		competition with immobilised ligand	1 µM	remaining binding	99%
O=c1[nH]c2ccccc2n1C1CCN(Cc2ccc(-c3[nH]c4cc5ncnc5cc4nc3-c3ccccc3)cc2)CC1	MAP2K6	cell-free assay			0.5 µM	remaining signal	101%
Cn1cc(-c2cccc(N3CCc4c(sc5c4CC(C)(C)C5)C3=O)c2CO)cc(Nc2ccncn2)c1=O	Dual specificity mitogen-activated protein kinase kinase 6 (MAP2K6, Homo sapiens, UniProt P52564, S207E/T211E)	enzyme activity	inhibitor		1 µM	inhibition	-4%
